Experimental data collected from several papers.
Protocols differ between the studies behind these lines.
Target: Inhibitor of nuclear factor kappa-B kinase subunit epsilon (IKBKE, Homo sapiens, UniProt Q14164)
Sequence (Q14164 1-716, as in one of the studies): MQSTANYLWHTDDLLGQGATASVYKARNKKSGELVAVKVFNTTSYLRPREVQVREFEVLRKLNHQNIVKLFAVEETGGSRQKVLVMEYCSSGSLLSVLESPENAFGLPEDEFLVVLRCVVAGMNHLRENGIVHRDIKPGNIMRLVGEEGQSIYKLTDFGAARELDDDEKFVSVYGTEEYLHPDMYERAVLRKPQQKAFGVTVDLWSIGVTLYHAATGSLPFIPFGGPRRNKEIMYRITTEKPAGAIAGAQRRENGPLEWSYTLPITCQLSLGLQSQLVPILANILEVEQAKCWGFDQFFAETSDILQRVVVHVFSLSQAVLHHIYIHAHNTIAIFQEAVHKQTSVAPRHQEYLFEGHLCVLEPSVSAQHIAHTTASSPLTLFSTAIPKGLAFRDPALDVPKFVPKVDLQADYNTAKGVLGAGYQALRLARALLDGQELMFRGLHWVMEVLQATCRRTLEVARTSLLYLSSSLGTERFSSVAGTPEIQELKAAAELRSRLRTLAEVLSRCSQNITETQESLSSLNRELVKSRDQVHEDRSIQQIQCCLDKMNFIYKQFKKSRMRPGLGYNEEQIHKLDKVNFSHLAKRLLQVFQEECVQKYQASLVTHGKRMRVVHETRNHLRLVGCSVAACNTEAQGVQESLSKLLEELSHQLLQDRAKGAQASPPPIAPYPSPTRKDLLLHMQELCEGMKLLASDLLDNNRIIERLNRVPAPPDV

SMILES	test	conditions	remaining binding
CNC(=O)[C@@H]1CC[C@@H](n2c(-c3ccc4cnccc4c3)nc3ccc(C(=O)NCc4cccc(C(N)=O)c4)cc32)C1	binding, competition with immobilised ligand	1 µM	98%
CCN1CCN(Cc2ccc(C(=O)Nc3ccc(C)c(Oc4ccc5c(c4)CC(=O)N5)c3)cc2C(F)(F)F)CC1	binding, competition with immobilised ligand	1 µM	100%
CN(CCCC(F)(F)F)c1nccc(-c2cnn3ncccc23)n1	binding	1 µM	100%
O=C(c1ccc(Nc2ncc(Cl)c(-c3cc4ccccc4s3)n2)cc1)N1CCC(N2CCCC2)CC1	binding, competition with immobilised ligand	1 µM	21%
Nc1cnc(N2CCc3cc(S(=O)(=O)Nc4c(F)cc(Cl)cc4F)cc(N4CCCC4=O)c32)nc1	cell-free assay, competition with immobilised ligand	1 µM	95%
CN(C)c1nccc(-c2cnn3ncccc23)n1	binding	1 µM	89%
O=C(NCC1CCOCC1)c1n[nH]cc1NC(=O)c1c(F)cccc1F	binding, competition with immobilised ligand	1 µM	81%
O=C(NCCCN1CCOCC1)c1ccc(Nc2ncc(Cl)c(-c3ccc(Cl)s3)n2)cc1	binding, competition with immobilised ligand	1 µM	52%
CC1=C(C#N)[C@@H](c2ccc3[nH]nc(C)c3c2)C(C#N)=C(c2ccc(Cl)cc2)N1	cell-free assay, competition with immobilised ligand	1 µM	100%
O=C(c1ccc(Nc2nccc(-c3cc4ccccc4s3)n2)cc1)N1CCC(N2CCCC2)CC1	binding, competition with immobilised ligand	1 µM	31%
N[C@@H]1CCN(c2nccc(-c3cnn4ncccc34)n2)C1	binding	1 µM	100%
CCC(=O)N[C@@H]1CC[C@H](C(=O)N(C)c2ccc(-c3nc4ccccc4o3)cc2)C1	cell-free assay, competition with immobilised ligand	1 µM	60%
CN(c1nccc(-c2cnn3ncccc23)n1)C1CC1	binding	1 µM	100%
CNC(=O)Nc1ccc2c(c1)CC[C@@]21OC(=O)N(CC(=O)N(Cc2ccc(F)cc2)[C@@H](C)C(F)(F)F)C1=O	cell-free assay, competition with immobilised ligand	1 µM	51%
COc1ncc2cc3ccccc3nc2c1C#N	cell-free assay, competition with immobilised ligand	5 µM	97%
C[C@@H]1CCN(c2nccc(-c3cnn4ncccc34)n2)C1	binding	1 µM	82%
CC(C)(O)c1cncc(-c2nc3ccc(F)cc3n2C2CC2)c1	cell-free assay, competition with immobilised ligand	1 µM	100%
Nc1ncc2c(n1)-c1c([nH]c3ccc(C#CC4CC4)cc13)CCCC2	binding, competition with immobilised ligand	1 µM	83%
CO[C@H]1CC[C@H](CNc2ccc(S(=O)(=O)NC(=O)c3ccc(N4CCN(CC5=C(c6ccc(Cl)cc6)CC(C)(C)CC5)CC4)cc3Oc3cnc4[nH]ccc4c3)cc2[N+](=O)[O-])CC1	cell-free assay, competition with immobilised ligand	1 µM	100%
CN(C)c1nccc(-c2cnc3ncccn23)n1	binding	1 µM	100%
